A selection: hits, their analogues and other compounds. The true share with any hit is near 2.7%.
pPAFAH inh: pPAFAH enzyme inhibitors, primary screen, biochemical, fluorescence polarization, human. AID 463082, 2010. Platelet-activating factor acetylhydrolase (Homo sapiens), Q13093. recombinant pPAFAH, FP-rhodamine probe fluorescence polarization. inhibition, % at 3.39 µM. 330,000 compounds, 1.5% hits;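 active = inhibition above the mean inhibition across the screen plus 3 SD, cut at about 25% in these data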;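 also: inhibitors block binding of the rhodamine activity-based probe so polarization drops; 0% = enzyme with DMSO and 100% = wells lacking pPAFAH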
Target sequence (Q13093 whole entry, looked up): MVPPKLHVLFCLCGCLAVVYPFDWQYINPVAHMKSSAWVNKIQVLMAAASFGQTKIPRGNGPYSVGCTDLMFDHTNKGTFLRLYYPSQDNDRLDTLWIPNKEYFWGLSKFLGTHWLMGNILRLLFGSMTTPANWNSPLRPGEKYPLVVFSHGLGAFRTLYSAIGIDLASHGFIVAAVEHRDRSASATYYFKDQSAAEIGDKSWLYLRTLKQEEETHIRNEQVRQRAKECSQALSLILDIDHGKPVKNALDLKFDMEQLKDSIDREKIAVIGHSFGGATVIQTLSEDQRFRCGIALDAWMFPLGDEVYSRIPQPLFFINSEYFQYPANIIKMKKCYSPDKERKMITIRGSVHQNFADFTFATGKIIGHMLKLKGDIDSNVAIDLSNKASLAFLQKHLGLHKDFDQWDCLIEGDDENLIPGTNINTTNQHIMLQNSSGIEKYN
PAFAH1B3 FP inh: PAFAH1B3 enzyme inhibitors, primary screen, biochemical, fluorescence polarization, human; recombinant PAFAH1B3, FP-rhodamine probe; 340,000 compounds, 0.28% hits; inhibition, % at 3.39 µM; Platelet-activating factor acetylhydrolase IB subunit alpha1 (Homo sapiens), Q15102; AID 492972, 2010;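 active = inhibition above the screen-wide average of all tested compounds plus 3 SD, cut at about 25% in these data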;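 also: 0% = enzyme with DMSO only and 100% = wells lacking PAFAH1B3 protein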
PAFAH2 inh: PAFAH2 enzyme inhibitors, primary screen, biochemical, fluorescence polarization, human | recombinant PAFAH2, FP-rhodamine activity probe | Platelet-activating factor acetylhydrolase 2, cytoplasmic (Homo sapiens), Q99487 | 340,000 compounds, 0.99% hits | inhibition, % at 3.39 µM;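 active = inhibition above the mean over all tested compounds plus 3 SD, cut at about 30% in these data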;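 also: inhibitors block probe labeling of enzyme so polarization drops; 0% = enzyme with DMSO and 100% = wells lacking PAFAH2 protein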
ASAP1 inh: inhibitors of human ASAP1 ArfGAP activity, primary screen, biochemical, fluorescence polarization. 360,000 compounds, 0.19% hits. Arf-GAP with SH3 domain, ANK repeat and PH domain-containing protein 1 (Homo sapiens), …. AID 624377, 2012. ASAP1-stimulated ARF1 GTP hydrolysis, GDP FP detection. inhibition, % at 16.5 µM; in the data active = inhibition above about 25%;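 also: 0% = vehicle with enzyme and substrate and 100% = no enzyme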
ARFGAP1 inh: inhibitors of rat ARFGAP1 GAP activity, primary screen, biochemical, fluorescence polarization, GDP tracer | 360,000 compounds, 0.26% hits | ADP-ribosylation factor GTPase-activating protein 1 (Rattus norvegicus), Q62848 | AID 651572, 2012 | Arfgap1-stimulated ARF1 GTP hydrolysis, GDP FP detection | inhibition, % at 16.5 µM;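 active = inhibition above a per-plate limit, mean inhibition of low control wells plus 3 SD, cut at about 25% in these data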;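 also: 0% = DMSO wells with enzyme and 100% = wells lacking Arfgap1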
Target sequence (Q62848 1-136 limits assumed): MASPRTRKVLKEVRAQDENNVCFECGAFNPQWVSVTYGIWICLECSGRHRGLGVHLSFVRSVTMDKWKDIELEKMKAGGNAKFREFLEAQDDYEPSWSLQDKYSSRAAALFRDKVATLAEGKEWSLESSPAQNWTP
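Material: truncated rat Arfgap1 GAP domain; Incubation: compound-enzyme preincubation 20 min, reaction 120 min, detection 60 min, 25 °C; Read-out: percent inhibition of Arfgap1-stimulated GTP hydrolysis; Technique: FP, GDP Alexa 633 tracer displaced from anti-GDP antibody, 620/688 nm; Controls: No-Arfgap1 wells (100%) versus DMSO full-reaction wells (0%); Replication: single well per compound.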
PAFAH1B2 FP inh: PAFAH1B2 enzyme inhibitors, primary screen, biochemical, fluorescence polarization, human; 340,000 compounds, 1.2% hits; AID 492953, 2010; inhibition, % at 3.39 µM; recombinant PAFAH1B2, FP-rhodamine activity probe; Platelet-activating factor acetylhydrolase IB subunit alpha2 (Homo sapiens), P68402;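 active = inhibition above the mean of all tested compounds plus 3 SD, cut at about 24% in these data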;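 also: 0% = enzyme with DMSO and 100% = wells lacking PAFAH1B2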
PAFAH2 FP conf: PAFAH2 enzyme inhibitors, confirmation, biochemical, fluorescence polarization, human; shares compounds with PAFAH2 inh; recombinant PAFAH2, FP-rhodamine activity probe; inhibition, % at 3.39 µM; 2,300 compounds, 65% hits; AID 493030, 2011;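 active = mean inhibition over three repeats above a set limit taken from the earlier primary screen, cut at about 30% in these data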;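 also: inhibitor blocks binding of rhodamine activity probe so polarization falls; 0% = enzyme with DMSO and 100% = wells lacking PAFAH2 protein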
An asterisk follows results filed as active; nt = no result shown.

SMILES	pPAFAH inh	PAFAH1B3 FP inh	PAFAH2 inh	ASAP1 inh	ARFGAP1 inh	PAFAH1B2 FP inh	PAFAH2 FP conf
Cc1ccnc(N=Cc2nc(-c3ccccc3Br)oc2O)c1	0	10	63*	7	4	2	60*
O=C(COC(=O)c1ccc(Br)cc1)NC1CCCC1	18	4	67*	10	7	-1	69*
Cc1ccc(C(=O)OCC(=O)Nc2ccc(Cl)cn2)s1	8	9	71*	-1	0	4	63*
O=C(COC(=O)c1c[nH]c(=O)[nH]c1=O)Nc1cccc([N+](=O)[O-])c1	-1	9	31*	-1	-13	2	23
Cc1ccnc(NC(=O)c2cc3c(=O)oc4ccc(C)cc4c3s2)c1	3	-1	0	11	2	1	nt
O=C(Cc1ccc(Cl)cc1)NCCc1ccc(F)cc1	-6	nt	nt	-9	1	nt	nt
Cc1ccc(C(=O)OCC(=O)Nc2cc(S(=O)(=O)N3CCOCC3)ccc2C)cc1	5	3	68*	-11	-18	1	61*
Cc1c(Cl)cnc(NC(=O)COC(=O)c2cccs2)c1Cl	-1	6	58*	-12	-6	-2	41*
CCOc1ccc(NC(=O)COC(=O)CC2CCCCC2)cc1	16	-3	45*	6	7	3	41*
N/C(CC1CC1(Cl)Cl)=N\OC(=O)c1ccccc1 (stereo not drawn)	3	-4	83*	1	-6	7	78*
CCCCn1c(N)c(N(CCC(C)C)C(=O)COC(=O)c2sccc2C)c(=O)[nH]c1=O	-4	10	-2	-1	-8	4	nt
Cc1cc(C)cc(C(=O)OCC(=O)NC2CCCC2)c1	2	2	43*	-10	14	-1	23
Nc1[nH]c(C(=O)c2ccccc2)c(-c2ccc(Cl)cc2)c1C(=O)c1c[nH]c2cc(F)ccc12	nt	nt	nt	12	3	nt	nt
CCCOC(=O)c1ccc(Oc2c(-c3ccc(O)cc3O)n[nH]c2C)cc1	20	9	-10	17	9	-7	nt
O=C(NC1CCCCC1)C(c1ccncc1)N(C(=O)Cn1nnc(-c2cccs2)n1)C1CCCC1 (stereo not drawn)	6	-4	62*	22	5	-1	54*
O=C(O)c1ccc(CNC(=O)c2ccccc2NC(=O)c2cccc([N+](=O)[O-])c2)cc1	5	2	-6	-9	8	0	nt
COc1ccc(C(=O)O/N=C(\N)Cc2cccs2)cc1OC	13	6	79*	-1	-8	2	76*
Nc1ccc(C(=O)OCCc2ccccc2)cc1	9	1	18	6	6	7	nt
COc1cccc(/C=C/C(=O)OCC(=O)NCC2CCCO2)c1OC (stereo not drawn)	5	3	51*	-6	5	1	35*
CC(=O)c1cccc(NC(=O)COC(=O)CC2CC3CCC2C3)c1 (stereo not drawn)	20	-2	75*	-1	-13	16	63*
Cc1ccc(O)c(NC(=O)Cc2ccc3ccccc3c2)c1	3	7	74*	9	-2	1	68*
O=C1NN(c2ccccc2)C(=O)C1=Cc1ccccc1O	nt	nt	nt	-14	-6	nt	nt
O=C(OCC1COc2ccccc2O1)c1ccccc1F (stereo not drawn)	12	4	39*	11	4	-1	24
COc1ccc(C(=O)OCC(=O)N2CCc3ccccc32)cc1S(=O)(=O)N1CCOCC1	-2	3	68*	5	17	4	69*
Cc1cccc(NC(=O)COC(=O)c2cccs2)c1C	4	-1	68*	4	11	6	56*
SMILES	pPAFAH inh	PAFAH1B3 FP inh	PAFAH2 inh	ASAP1 inh	ARFGAP1 inh	PAFAH1B2 FP inh	PAFAH2 FP conf
CCOC(=O)c1c(C)[nH]c(C(=O)OCc2ccccc2)c1C	22	5	-8	10	10	1	nt
CC(C)CSC1=NSC2=NC(=O)/C(=C\c3coc4ccccc4c3=O)C(=N)N12	10	21	36*	15	-11	23	22
COc1ccc(O)c(/C=N/Nc2nc3ccccc3[nH]2)c1	6	2	-6	7	-1	9	nt
Cc1ccc2nc(-c3cccc(Cl)c3)c(Cc3cccc(Cl)c3)n2c1	nt	nt	nt	-10	7	nt	nt
C/C(=N\N(c1ccccc1)c1ccccc1)c1ccco1	10	8	2	-3	-1	5	nt
COc1ccc(N2C[C@@]3(O)CC[C@@H](O)[C@@H](OC)[C@@H]3[C@@]2(C)[C@H](O)CC=C(C)C)cc1	nt	nt	nt	2	2	nt	nt
COc1cccc(C2NC(=S)N(Cc3ccc(Br)cc3)C(C)=C2C(C)=O)c1 (stereo not drawn)	nt	nt	nt	2	15	nt	nt
Cn1c(=O)c2c(ncn2CC(=O)Nc2cc(S(=O)(=O)N3CCCCC3)ccc2O)n(C)c1=O	-3	3	32*	-1	2	1	21
CC(=O)Nc1cccc(C(=O)OCC(=O)NC(C)c2ccc(F)cc2)c1 (stereo not drawn)	-11	10	46*	-6	8	-1	36*
O=C(OCn1nnc2ccccc2c1=O)c1ccc(O)cc1	0	7	33*	2	0	5	19
CC(C)c1ccc(NC(=O)COC(=O)C2CCCCC2)cc1	7	2	45*	8	10	2	29
COc1ccccc1C/C(N)=N/OC(=O)c1ccco1	5	6	58*	-1	5	0	62*
O=C(CN1C(=O)NC2(CCCCC2)C1=O)Nc1ccc(F)cc1	0	-3	2	6	6	5	nt
O=C1OC2(CCCCC2)OC(=O)C1=CNc1nc2ccccc2s1	-2	4	41*	1	8	9	21
O=C1CS(=O)(=O)N(Cc2cccc(F)c2)c2ccc(Br)cc21	1	-1	-5	-8	-2	3	nt
Cc1ccc(NC(=O)C(OC(=O)c2ccc(F)cc2)c2ccccc2)cc1Cl (stereo not drawn)	-2	9	-14	16	1	-1	nt

Screens: PubChem, The Scripps Research Institute Molecular Screening Center
